Rows were chosen to be rich in hits. Some 6.6% of all compounds tested hit in one or more screens of this group.
Ecoli WT expand – growth inhibitors of E. coli BW25113 wild type; growth inhibition, % at 100 µM; hit rate 0.15% among 98,000; OD600 absorbance;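 active = growth inhibition above about 50% at one test dose, limit read from the data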;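 also: growth measured after 20 h incubation at 37 °C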
PostGolgi ctrl – inhibits growth of the yeast control strain; efflux-deficient yeast background strain, growth absorbance A615, 16 h; inhibition, % at 10 µM; hit rate 5% among 98,000
Ecoli tolC – growth inhibitors of E. coli BW25113 tolC mutant | hit rate 2.2% among 65,000 | OD615 | growth inhibition, % at 10 µM (by protocol);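 active = growth inhibition at or above a cutoff equal to the mean over every tested compound plus 3 SD, cut at about 60% in these data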;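 also: growth measured after 20 h incubation at 37 °C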
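Test system: tolC-deleted E. coli BW25113; medium: LB with kanamycin 50 µg/mL; compound: single-point testing at 10 µM; incubation: 20 h compound exposure of bacteria at 37 °C; signal: OD at 615 nm; evaluation: growth inhibition in percent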
PostGolgi yeast – growth inhibition of a yeast mutant, post-Golgi transport screen; post-Golgi transport phenotypic cell assay; inhibition, % at 10 µM; hit rate 0.9% among 98,000; AID 739;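 also: yeast cells grown in 1536-well plates; yeast grown about 18 h at 30C before absorbance read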
HER2 expr 66K – lowers expression of human Her2 kinase; P04626; SKBR-3 HER2 protein level, AlphaScreen, 18-24 h; active compounds read low; HER2 level % of control, % at 10 µM; hit rate 0.69% among 65,000;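 active = HER2 level under 5% of the carrier-only control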;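 also: 100% = DMSO carrier and 0% = 500 nM PU-H71 HSP90 inhibitor; lower value means stronger loss of Her2 protein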
Target sequence (P04626 whole entry, looked up): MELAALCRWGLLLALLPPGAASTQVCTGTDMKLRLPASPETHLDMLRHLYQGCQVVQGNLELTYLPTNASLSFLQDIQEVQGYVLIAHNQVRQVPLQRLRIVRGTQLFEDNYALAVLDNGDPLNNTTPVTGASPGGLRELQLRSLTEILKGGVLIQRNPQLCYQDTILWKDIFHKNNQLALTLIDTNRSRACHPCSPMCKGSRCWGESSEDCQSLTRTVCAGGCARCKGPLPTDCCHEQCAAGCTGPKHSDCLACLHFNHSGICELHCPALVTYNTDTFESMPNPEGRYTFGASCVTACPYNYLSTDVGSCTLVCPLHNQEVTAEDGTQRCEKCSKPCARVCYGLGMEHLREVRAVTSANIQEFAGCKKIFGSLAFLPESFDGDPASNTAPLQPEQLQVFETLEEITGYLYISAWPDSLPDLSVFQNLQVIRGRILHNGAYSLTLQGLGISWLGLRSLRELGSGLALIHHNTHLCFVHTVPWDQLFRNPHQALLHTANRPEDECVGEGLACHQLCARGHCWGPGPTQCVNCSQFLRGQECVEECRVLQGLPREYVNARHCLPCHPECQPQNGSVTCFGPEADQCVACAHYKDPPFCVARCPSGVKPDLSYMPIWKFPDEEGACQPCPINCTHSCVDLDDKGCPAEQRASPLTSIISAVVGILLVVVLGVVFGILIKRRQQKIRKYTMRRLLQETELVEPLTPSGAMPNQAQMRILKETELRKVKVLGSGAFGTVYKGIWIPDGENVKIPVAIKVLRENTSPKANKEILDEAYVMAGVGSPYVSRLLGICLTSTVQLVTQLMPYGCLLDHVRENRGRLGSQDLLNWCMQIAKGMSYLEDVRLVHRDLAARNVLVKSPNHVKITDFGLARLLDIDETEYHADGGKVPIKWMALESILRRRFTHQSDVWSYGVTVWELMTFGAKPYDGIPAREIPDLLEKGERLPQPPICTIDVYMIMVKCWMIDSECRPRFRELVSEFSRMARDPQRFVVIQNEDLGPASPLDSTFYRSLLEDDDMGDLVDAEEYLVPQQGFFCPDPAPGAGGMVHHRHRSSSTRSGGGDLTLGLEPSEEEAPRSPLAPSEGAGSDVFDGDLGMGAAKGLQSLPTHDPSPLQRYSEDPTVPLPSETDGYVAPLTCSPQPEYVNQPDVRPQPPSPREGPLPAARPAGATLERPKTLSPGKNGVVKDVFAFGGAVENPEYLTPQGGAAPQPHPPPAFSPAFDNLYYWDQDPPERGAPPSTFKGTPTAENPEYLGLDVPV
* = called active by the depositor. Rule as the data show it, unless noted: active = inhibition above about 30%; inactive = the rest.

Screening CCOC(=O)c1nnc(-c2ccc(C)cc2)nc1Oc1ccc(Cl)cc1Cl returned Ecoli WT expand -15.0, PostGolgi ctrl 35.0* and PostGolgi yeast 11.9.
For c1ccc(N2CCN(c3ccccc3)C2c2cccs2)cc1 the results were Ecoli WT expand 8.0, PostGolgi ctrl 9.0, Ecoli tolC 9.7 and PostGolgi yeast 16.7.
COc1cccc(-c2nnc(SCC(=O)N3CC(C)CC(C)C3)o2)c1 (configuration not stated) was read as Ecoli WT expand 1.0, PostGolgi ctrl 4.3, Ecoli tolC 20.4, PostGolgi yeast -3.3 and HER2 expr 66K 93.3.
Screening CCCCOC(=O)C(C#N)c1nc2ccccc2nc1N1CCN(Cc2ccc3c(c2)OCO3)CC1 (configuration not stated) returned Ecoli WT expand -21.0, PostGolgi ctrl 21.6, Ecoli tolC 28.5, PostGolgi yeast 3.9 and HER2 expr 66K -54.8*.
For Cc1ccc(C(=O)Nc2ccccc2Oc2ccccc2)cc1[N+](=O)[O-] the results were Ecoli WT expand -26.0, PostGolgi ctrl 33.9* and PostGolgi yeast -9.1.
Clc1ccc(CON/C=N/c2ncnc3sccc23)cc1 was read as Ecoli WT expand -1.0, PostGolgi ctrl -2.1 and PostGolgi yeast 3.1.
Cc1cc(C)c(CSc2ncc(-c3ccc([N+](=O)[O-])cc3)[nH]2)c(C)c1 was read as Ecoli WT expand -10.0, PostGolgi ctrl 48.5* and PostGolgi yeast 5.2.
Cc1csc(SCC(=O)NCc2cccs2)n1 was read as Ecoli WT expand 12.0, PostGolgi ctrl 38.3*, Ecoli tolC -5.3, PostGolgi yeast 1.9 and HER2 expr 66K 109.0.
`CC(C)CCn1c(SCC(=O)c2ccccc2)nc2c1c(=O)[nH]c(=O)n2C` gave Ecoli WT expand -11.0, PostGolgi ctrl 19.4, Ecoli tolC -15.1, PostGolgi yeast -4.7 and HER2 expr 66K 94.0.
Screening CC(C)CC(C(=O)NCc1ccccn1)N1C(=O)c2ccccc2C1=O (configuration not stated) returned Ecoli WT expand 6.0, PostGolgi ctrl -0.1, Ecoli tolC -1.0, PostGolgi yeast 7.1 and HER2 expr 66K 115.5.
For S=c1[nH]nc(-c2cccnc2)n1/N=C/c1cccs1 the results were Ecoli WT expand 1.0, PostGolgi ctrl 26.9 and PostGolgi yeast 4.5.
Screening CSCCC(NC(=O)c1ccccc1)C(=O)NCc1ccco1 (configuration not stated) returned Ecoli WT expand 0.0, PostGolgi ctrl 37.7*, Ecoli tolC -8.1, PostGolgi yeast -7.4 and HER2 expr 66K 88.2.
For CCc1ccccc1NS(=O)(=O)c1ccc2[nH]cc(C(=O)NCc3ccco3)c(=O)c2c1 the results were Ecoli WT expand 1.0, PostGolgi ctrl 3.5, Ecoli tolC 100.0*, PostGolgi yeast -10.9 and HER2 expr 66K 61.7.
For COC(=O)c1[nH]c2cc(C)ccc2c1NC(=O)CN1CCN(c2ccccc2OC)CC1 the results were Ecoli WT expand -5.0, PostGolgi ctrl 6.3, Ecoli tolC 38.4, PostGolgi yeast 4.8 and HER2 expr 66K 61.6.
For CNC(=S)N1N=C(c2ccc(C)cc2)CC1c1ccc(Cl)cc1 (configuration not stated) the results were Ecoli WT expand -15.0, PostGolgi ctrl 44.3* and PostGolgi yeast -2.4.
`CCCCCOc1ccc(CN2CCOCC2)cc1Cl` gave Ecoli WT expand 4.0, PostGolgi ctrl 55.3*, Ecoli tolC 27.6, PostGolgi yeast 95.4* and HER2 expr 66K 51.7.
`CCc1cccc(NC(=O)c2ccc(NS(=O)(=O)c3c(C)noc3C)cc2)c1` gave Ecoli WT expand 14.0, PostGolgi ctrl -0.2, Ecoli tolC 76.8*, PostGolgi yeast 0.3 and HER2 expr 66K 97.7.
Screening CO[C@@]1(NC(=O)Cc2cccs2)C(=O)N2C(C(=O)O)=C(COC(N)=O)CS[C@@H]21 returned Ecoli tolC 100.0* and HER2 expr 66K 108.5.
For Cc1ccccc1OCC(=O)NC1=NCCS1 the results were Ecoli WT expand 5.0, PostGolgi ctrl 5.5 and PostGolgi yeast -3.1.
For COc1ccc(Cl)cc1S(=O)(=O)N1CCN(C(=O)c2ccco2)CC1 the results were Ecoli WT expand 4.0, PostGolgi ctrl 1.1, Ecoli tolC 5.8, PostGolgi yeast -3.7 and HER2 expr 66K 103.2.
`Cc1sc2ncnc(NCC3(N4CCOCC4)CCCCC3)c2c1C` gave Ecoli WT expand -6.0, PostGolgi ctrl 33.3* and PostGolgi yeast 31.5*.
Screening Cc1ccc(C(=O)N2CCN(C3c4cccc5cccc(c45)C3NS(=O)(=O)c3ccccc3)CC2)cc1 (configuration not stated) returned Ecoli WT expand -3.0, PostGolgi ctrl -7.9 and PostGolgi yeast 26.9.
For Cc1cccc(C(=O)/C=C2/c3ccccc3CC(C)(C)N2C)c1 the results were Ecoli WT expand -3.0, PostGolgi ctrl 24.2 and PostGolgi yeast 14.3.
`CCCn1c(SCC(=O)Nc2nccs2)nnc1-c1cccnc1` gave Ecoli WT expand 2.0, PostGolgi ctrl 2.9, Ecoli tolC -2.1, PostGolgi yeast 7.6 and HER2 expr 66K 105.8.
Screening CN1CCN(C(=O)NC2CCCN2S(=O)(=O)c2ccc(Cl)cc2)CC1 (configuration not stated) returned Ecoli WT expand 0.0, PostGolgi ctrl 9.0, Ecoli tolC -9.9, PostGolgi yeast 1.4 and HER2 expr 66K 106.8.
For Cc1ccc(-c2csc3ncn(-n4c(C)ccc4C)c(=O)c23)o1 the results were Ecoli WT expand -9.0, PostGolgi ctrl 3.9, Ecoli tolC 67.2*, PostGolgi yeast -1.4 and HER2 expr 66K 82.3.
`Cc1cc(NC(=O)CSC2=Nc3ccccc3C3=NC(Cc4ccccc4)C(=O)N23)n[nH]1` (configuration not stated) gave Ecoli WT expand 2.0, PostGolgi ctrl 8.3, Ecoli tolC -1.0, PostGolgi yeast -7.8 and HER2 expr 66K 121.4.
Screening Cc1ccc(C2=N/C(=C\c3cccs3)C(=O)N2Nc2ccccc2)cc1 returned Ecoli WT expand -11.0, PostGolgi ctrl 31.9* and PostGolgi yeast 10.9.
CCOC(=O)Nc1ccc(=O)n(Cc2c(Cl)cccc2Cl)c1 was read as Ecoli WT expand 2.0, PostGolgi ctrl 17.8 and PostGolgi yeast 5.9.
Screening Cc1ccc(CSCCNC(=O)c2ccc(Cl)c(S(=O)(=O)N3CCOCC3)c2)cc1 returned Ecoli WT expand -18.0, PostGolgi ctrl 14.3 and PostGolgi yeast -8.5.
O=C(COC(=O)C12CC3CC(CC(C3)C1)C2)NCCc1ccccc1 was read as Ecoli WT expand 2.0, PostGolgi ctrl 40.3* and PostGolgi yeast -2.4.
`COCc1cc(C)nc(Nc2ccc(C)cc2C)c1C#N` gave Ecoli WT expand -4.0, PostGolgi ctrl -0.3, Ecoli tolC -4.3, PostGolgi yeast 2.6 and HER2 expr 66K 9.2.
Screening Cc1ccnc2c(N3C(=O)C4C5C=CC(C5)C4C3=O)cccc12 (configuration not stated) returned Ecoli WT expand 4.0, PostGolgi ctrl 12.0, Ecoli tolC -21.1, PostGolgi yeast 0.0 and HER2 expr 66K 86.2.
For COc1cc2c(cc1OC)CN(C(=O)COc1ccc(C)c(C)c1)CC2 the results were Ecoli WT expand -2.0, PostGolgi ctrl 8.8, Ecoli tolC 14.5, PostGolgi yeast 3.7 and HER2 expr 66K 105.5.
Screening CCOC(=O)c1nc(N2CCN(C(=O)OCC)CC2)c2c3c(sc2n1)CCCC3 returned Ecoli WT expand 4.0, PostGolgi ctrl 37.3*, Ecoli tolC 43.7, PostGolgi yeast 6.5 and HER2 expr 66K 81.0.
For COC(=O)C1=C(C)Nc2nc(-c3ccccc3)nn2C1c1ccc(C)o1 (configuration not stated) the results were Ecoli WT expand 3.0, PostGolgi ctrl 21.7, Ecoli tolC 3.4, PostGolgi yeast 9.8 and HER2 expr 66K 85.2.
C=CCc1cc(C)ccc1OCC(O)CN1CCN(c2ccccc2)CC1 (configuration not stated) was read as Ecoli WT expand 14.0, PostGolgi ctrl 14.5, Ecoli tolC 66.9*, PostGolgi yeast 2.5 and HER2 expr 66K 78.7.

Bioassay records (PubChem)
